Results: ChEMBL document CHEMBL4373680, “Small antibacterial molecules highly active against drug-resistant Staphylococcus aureus” (Medchemcomm, 2019)
Converted amounts (≈) assume the structure as drawn. The source made the active and inactive calls. No cut-off for these calls is given here.

Assays:
Staphylococcus aureus [1] = experiment: Antibacterial activity against methicillin-resistant Staphylococcus aureus ATCC 33591 after 24 hrs by tecan plate reader analysis; type: functional; details: ATCC 33591, 24 h
Outline: (§1)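 Colony grown 24 h on NB agar at 37 °C, then 6 h in nutrient broth to mid-log (10⁸ CFU/mL by drop plating), diluted to 10⁵ CFU/mL in Mueller Hinton broth; added 9:1 to two-fold serial compound dilutions in MHB. Incubated 24 h, 37 °C; OD600 read. Triplicate per concentration, experiment run twice; MIC taken from the range of triplicate OD values.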

Acinetobacter baumannii = experiment: Antibacterial activity against Acinetobacter baumannii MTCC 1425 after 24 hrs by tecan plate reader analysis; type: functional
Outline: (§2)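 Broth microdilution MIC. Glycerol stocks grown on MacConkey agar 24 h at 37 °C, then a single colony in nutrient broth 6 h to mid-log (~10⁸ CFU/mL). Cells diluted to 10⁵ CFU/mL in Mueller Hinton broth and added to two-fold compound dilutions. Incubated 24 h at 37 °C, OD600 read. Triplicate wells, experiment run twice.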

Escherichia coli = experiment: Antibacterial activity against Escherichia coli MTCC 443 after 24 hrs by tecan plate reader analysis; type: functional; outline: as §2
Pseudomonas aeruginosa = experiment: Antibacterial activity against Pseudomonas aeruginosa MTCC 424 after 24 hrs by tecan plate reader analysis; type: functional; outline: as §2
[2] = Hemolytic activity in human erythrocytes after 1 hr; type: ADME, cell-based, Erythrocyte
Outline: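 Heparinized donor blood. Erythrocytes washed three times in PBS and resuspended to 5 vol%, then mixed 3:1 with compound serially diluted in water. Incubated 1 h at 37 °C and centrifuged. Supernatant A540 read; % hemolysis relative to water and 0.1 vol% Triton-X controls.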

Klebsiella pneumoniae = experiment: Antibacterial activity against Klebsiella pneumoniae ATCC 700603 after 24 hrs by tecan plate reader analysis; type: functional; outline: as §2
[3] = Selectivity index, ratio of HC50 for human erythrocytes to MIC for Escherichia coli MTCC 443; type: toxicity; details: read-out: Selectivity Index
Staphylococcus aureus [4] = experiment: Bactericidal activity against metabolically inactive stationary phase methicillin-resistant Staphylococcus aureus ATCC 33591 assessed as reduction in bacterial colony formation at 32 ug/ml incubated for 6 hrs followed by plating on agar plate for 24 hrs by visual counting analysis; type: functional, organism-based
Staphylococcus aureus [5] = experiment: Antibacterial activity against vancomycin-resistant Staphylococcus aureus clinical isolate 1 after 24 hrs by tecan plate reader analysis; type: functional; details: clinical isolate 1, 24 h; outline: as §1
Staphylococcus aureus [6] = experiment: Antibiofilm activity against Staphylococcus aureus ATCC 33591 assessed as reduction in biofilm biomass at 32 ug/ml incubated for 24 hrs followed by plating on agar plate for 24 hrs by crystal violet staining assay relative to control; type: functional; details: ATCC 33591, 24 h
Outline: (§3)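 Biofilms grown 24 h static at 37 °C on coverslips (10⁵ CFU/mL in nutrient broth, 1% glucose, 1% NaCl) and treated 24 h, then PBS-washed, air-dried 10–15 min, stained with 0.1% w/v crystal violet 5–10 min, washed, dye recovered in 95% ethanol; OD 522 nm read. Run twice, mean with standard deviation.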

Staphylococcus aureus [7] = experiment: Antibiofilm activity against Staphylococcus aureus R3545 assessed as reduction in biofilm biomass at 32 ug/ml incubated for 24 hrs followed by plating on agar plate for 24 hrs by crystal violet staining assay relative to control; type: functional; details: R3545, 24 h; outline: as §3
Staphylococcus aureus [8] = experiment: Antibacterial activity against vancomycin-resistant Staphylococcus aureus clinical isolate 4 after 24 hrs by tecan plate reader analysis; type: functional; details: clinical isolate 4, 24 h; outline: as §1
Staphylococcus aureus [9] = experiment: Bactericidal activity against metabolically inactive stationary phase methicillin-resistant Staphylococcus aureus R3545 assessed as reduction in bacterial colony formation at 32 ug/ml incubated for 6 hrs followed by plating on agar plate for 24 hrs by visual counting analysis; type: functional, organism-based
Staphylococcus aureus [10] = experiment: Antibacterial activity against methicillin-resistant Staphylococcus aureus R3890 clinical isolate after 24 hrs by tecan plate reader analysis; type: functional; details: R3890, 24 h; outline: as §1
Staphylococcus aureus [11] = experiment: Antibacterial activity against methicillin-resistant Staphylococcus aureus R3545 clinical isolate after 24 hrs by tecan plate reader analysis; type: functional; details: R3545, 24 h; outline: as §1
Staphylococcus aureus [12] = experiment: Antibacterial activity against methicillin-resistant Staphylococcus aureus R3889 clinical isolate after 24 hrs by tecan plate reader analysis; type: functional; details: R3889, 24 h; outline: as §1
[13] = Klebsiella pneumoniae, 700603, 24 h

Compound	MIC (Staphylococcus aureus [1])	MIC (Acinetobacter baumannii; MTCC 1425, 24 h)	MIC (Escherichia coli; MTCC 443, 24 h)	MIC (Pseudomonas aeruginosa; MTCC 424, 24 h)	HC50 at 1 h [2]	MIC (Klebsiella pneumoniae; [13])	also measured
CCCCCCCCCCNC(=O)C[N+](C)(CCO)CCCCCCCC[N+](C)(CCO)CC(=O)NCCCCCCCCCC.[Br-].[Br-] (centres undefined)	0.5 µg/mL	1 µg/mL	1 µg/mL	4 µg/mL	25 µg/mL	2 µg/mL	–
CCCCCCCCCCNC(=O)C[N+](C)(CCO)CCCCCCCCCCCC[N+](C)(CCO)CC(=O)NCCCCCCCCCC.[Br-].[Br-] (centres undefined)	2 µg/mL	2 µg/mL	4 µg/mL	32 µg/mL	16 µg/mL	16 µg/mL	–
CCCCCCCCNC(=O)C[N+](C)(CCO)CCCCCCCC[N+](C)(CCO)CC(=O)NCCCCCCCC.[Br-].[Br-] (centres undefined)	0.5 to 1 µg/mL	8 µg/mL	1 to 2 µg/mL	16 µg/mL	61 µg/mL	8 µg/mL	–
CCCCCCCCNC(=O)C[N+](C)(CCO)CCC[N+](C)(CCO)CC(=O)NCCCCCCCC.[Br-].[Br-] (centres undefined)	2 µg/mL	32 µg/mL	16 µg/mL	8 µg/mL	178 µg/mL	32 µg/mL	–
CCCCCCCCCCNC(=O)C[N+](C)(CCO)CCCCCCCCCC[N+](C)(CCO)CC(=O)NCCCCCCCCCC.[Br-].[Br-] (centres undefined)	0.5 µg/mL	1 µg/mL	2 µg/mL	8 µg/mL	18 µg/mL	4 µg/mL	–
CCCCCCNC(=O)C[N+](C)(CCO)CCCCCCCCCC[N+](C)(CCO)CC(=O)NCCCCCC.O=C([O-])C(F)(F)F.O=C([O-])C(F)(F)F (centres undefined)	8 µg/mL	256 µg/mL	8 µg/mL	256 µg/mL	> 1020 µg/mL	> 256 µg/mL	selectivity ratio [3]: 125
COLISTIN	–	–	–	–	–	–	MIC (Acinetobacter baumannii): 0.5 µg/mL; MIC (Escherichia coli): 1 µg/mL; MIC (Pseudomonas aeruginosa): 1 µg/mL; MIC (Klebsiella pneumoniae): 1 µg/mL
CCCCCCCCCCCCNC(=O)C[N+](C)(CCO)CCC[N+](C)(CCO)CC(=O)NCCCCCCCCCCCC.[Br-].[Br-] (centres undefined)	2 µg/mL	8 µg/mL	16 µg/mL	64 to 128 µg/mL	37 µg/mL	128 to 256 µg/mL	–
CCCCCCCCCCCCNC(=O)C[N+](C)(CCO)CCCCCCCC[N+](C)(CCO)CC(=O)NCCCCCCCCCCCC.[Br-].[Br-] (centres undefined)	2 µg/mL	4 µg/mL	32 µg/mL	64 to 128 µg/mL	29 µg/mL	64 µg/mL	–
CCCCCCCCCCNC(=O)C[N+](C)(CCO)CCC[N+](C)(CCO)CC(=O)NCCCCCCCCCC.[Br-].[Br-] (centres undefined)	1 µg/mL	2 µg/mL	1 µg/mL	2 µg/mL	34 µg/mL	4 µg/mL	–
CN[C@H](CC(C)C)C(=O)N[C@H]1C(=O)N[C@@H](CC(N)=O)C(=O)N[C@H]2C(=O)N[C@H]3C(=O)N[C@H](C(=O)N[C@H](C(=O)O)c4cc(O)cc(O)c4-c4cc3ccc4O)[C@H](O)c3ccc(c(Cl)c3)Oc3cc2cc(c3O[C@@H]2O[C@H](CO)[C@@H](O)[C@H](O)[C@H]2O[C@H]2C[C@](C)(N)[C@H](O)[C@H](C)O2)Oc2ccc(cc2Cl)[C@H]1O [VANCOMYCIN]	0.5 to 1 µg/mL (≈ 0.345 to 0.69 µM)	–	–	–	–	–	Activity (Staphylococcus aureus [4]): inactive; MIC (Staphylococcus aureus [5]): 512 µg/mL (≈ 353 µM); inhibition at 32 µg/mL (Staphylococcus aureus [6]): 10%; inhibition at 32 µg/mL (Staphylococcus aureus [7]): 10%; MIC (Staphylococcus aureus [8]): 512 µg/mL (≈ 353 µM); Activity (Staphylococcus aureus [9]): inactive
CCCCCCCCCCNC(=O)C[N+](C)(CCO)CCCCCC[N+](C)(CCO)CC(=O)NCCCCCCCCCC.[Br-].[Br-] (centres undefined)	0.5 µg/mL	2 µg/mL	1 µg/mL	4 µg/mL	31 µg/mL	2 to 4 µg/mL	–
CCCCCCCCCCCCNC(=O)C[N+](C)(CCO)CCCCCCCCCC[N+](C)(CCO)CC(=O)NCCCCCCCCCCCC.[Br-].[Br-] (centres undefined)	4 µg/mL	8 µg/mL	32 µg/mL	64 to 128 µg/mL	32 µg/mL	64 to 128 µg/mL	–
CCCCCCNC(=O)C[N+](C)(CCO)CCCCCC[N+](C)(CCO)CC(=O)NCCCCCC.O=C([O-])C(F)(F)F.O=C([O-])C(F)(F)F (centres undefined)	256 µg/mL	> 256 µg/mL	> 256 µg/mL	> 256 µg/mL	> 1020 µg/mL	> 256 µg/mL	–
CCCCCCCCNC(=O)C[N+](C)(CCO)CCCCCCCCCC[N+](C)(CCO)CC(=O)NCCCCCCCC.[Br-].[Br-] (centres undefined)	0.25 to 0.5 µg/mL	4 µg/mL	0.5 µg/mL	4 µg/mL	28 µg/mL	4 µg/mL	–
COc1cccc(OC)c1C(=O)N[C@@H]1C(=O)N2[C@@H]1SC(C)(C)[C@@H]2C(=O)O [METHICILLIN]	> 32 µg/mL	–	–	–	–	–	MIC (Staphylococcus aureus [10]): > 32 µg/mL; MIC (Staphylococcus aureus [11]): 16 to 32 µg/mL (≈ 42.1 to 84.1 µM); MIC (Staphylococcus aureus [12]): 16 to 32 µg/mL (≈ 42.1 to 84.1 µM)
CCCCCCNC(=O)C[N+](C)(CCO)CCC[N+](C)(CCO)CC(=O)NCCCCCC.O=C([O-])C(F)(F)F.O=C([O-])C(F)(F)F (centres undefined)	256 µg/mL	> 256 µg/mL	> 256 µg/mL	> 256 µg/mL	> 1020 µg/mL	> 256 µg/mL	–
CCCCCCCCCCCCNC(=O)C[N+](C)(CCO)CCCCCC[N+](C)(CCO)CC(=O)NCCCCCCCCCCCC.[Br-].[Br-] (centres undefined)	1 to 2 µg/mL	4 µg/mL	8 µg/mL	128 to 256 µg/mL	31 µg/mL	128 µg/mL	–
CCCCCCNC(=O)C[N+](C)(CCO)CCCCCCCC[N+](C)(CCO)CC(=O)NCCCCCC.O=C([O-])C(F)(F)F.O=C([O-])C(F)(F)F (centres undefined)	128 µg/mL	> 256 µg/mL	256 µg/mL	> 256 µg/mL	> 1020 µg/mL	> 256 µg/mL	–
CCCCCCCCNC(=O)C[N+](C)(CCO)CCCCCCCCCCCC[N+](C)(CCO)CC(=O)NCCCCCCCC.[Br-].[Br-] (centres undefined)	0.25 µg/mL	2 µg/mL	0.5 to 1 µg/mL	4 µg/mL	12 µg/mL	2 µg/mL	–
CCCCCCCCCCCCNC(=O)C[N+](C)(CCO)CCCCCCCCCCCC[N+](C)(CCO)CC(=O)NCCCCCCCCCCCC.[Br-].[Br-] (centres undefined)	2 to 4 µg/mL	32 µg/mL	32 µg/mL	64 µg/mL	22 µg/mL	128 to 256 µg/mL	–
